What was measured:
[1] = target: T1, Sigma intracellular receptor 2 (Rattus norvegicus, UniProt Q5U3Y7); experiment: Displacement of [3H]-di-o-tolylguanidine from sigma2 receptor in rat liver membranes incubated for 120 mins by scintillation counting method; assay type: cell membranes
T1 sequence (Q5U3Y7 whole entry): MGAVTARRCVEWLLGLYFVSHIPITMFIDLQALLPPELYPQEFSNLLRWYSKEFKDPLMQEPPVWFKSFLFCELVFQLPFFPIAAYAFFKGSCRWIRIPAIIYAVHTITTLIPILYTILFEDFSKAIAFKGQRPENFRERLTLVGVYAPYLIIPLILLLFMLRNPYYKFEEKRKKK

[2] = Displacement of [3H] ifenprodil from GluN2B/GluN1a (unknown origin) expressed in mouse L(tk-) cell membranes incubated for 120 mins by scintillation counting method; set-up: species or system Homo sapiens
Procedure, shortened: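 Membranes from mouse L(tk-) cells co-transfected with dexamethasone-inducible GluN1a/GluN2B (1:5), induced 24 h with 4 μM dexamethasone plus 4 μM ketamine.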

[3] = target: Sigma non-opioid intracellular receptor 1 (Cavia porcellus, UniProt Q60492); assay type: cell membranes;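 further: radioligand displacement of [3H]-(+)-pentazocine from guinea pig brain cortex membranes, 120 min incubation, bound radioactivity read by scintillation counting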
[4] = Selectivity ratio of Ki for sigma2 receptor in rat liver membranes to ratio of Ki for GluN2B/GluN1a (unknown origin) expressed in mouse L(tk-) cell membranes; assay type: cell-based
Sus scrofa = species on record: Sus scrofa; conditions: at 1 µM
[5] = Selectivity ratio of Ki for sigma1 receptor in guinea pig brain cortex membranes to ratio of Ki for GluN2B/GluN1a (unknown origin) expressed in mouse L(tk-) cell membranes; assay type: cell-based

Sequence of Sigma non-opioid intracellular receptor 1 (Q60492 whole entry): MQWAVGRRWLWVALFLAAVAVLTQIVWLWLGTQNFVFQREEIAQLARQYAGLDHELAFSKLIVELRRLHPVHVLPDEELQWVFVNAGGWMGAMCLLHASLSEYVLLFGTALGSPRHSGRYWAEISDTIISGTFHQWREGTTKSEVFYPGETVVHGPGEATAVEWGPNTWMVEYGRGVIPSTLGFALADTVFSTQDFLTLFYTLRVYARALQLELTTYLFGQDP

Structure (SMILES)	Ki [1]	Ki [2]	Ki [3]	Ratio Ki [4]	inhibition (Sus scrofa)	Ratio Ki [5]
FC(CCOc1ccc2c(c1)CCN(CCC(F)Cc1ccccc1)CC2)Cc1ccccc1 (stereo unspecified)	643 nM	249 nM	185 nM			
Oc1ccc2c(c1)CCN(CCC(F)Cc1ccccc1)CC2 (single isomer, unassigned; (+))	49 nM	54 nM	10 nM			
COc1ccc2c(c1)CCN(CC(F)CCc1ccccc1)CC2O (stereo unspecified)	7900 nM	506 nM	585 nM	15	0%	
OC1CN(CCCCc2ccccc2)CCc2cc(OCc3ccccc3)ccc21 (stereo unspecified)		505 nM		2		
OC1CN(CC(F)CCc2ccccc2)CCc2cc(OCc3ccccc3)ccc21 (stereo unspecified)	1400 nM	784 nM	393 nM	2	0%	
Oc1ccc2c(c1)CCN(CCC(F)Cc1ccccc1)CC2O (stereo unspecified)	130 nM	422 nM	1400 nM		8%	2 to 3
COc1ccc2c(c1)CCN(CCCCc1ccccc1)CC2	56 nM	55 nM	11 nM		0%	
OC1CN(CCC(F)Cc2ccccc2)CCc2cc(OCc3ccccc3)ccc21 (stereo unspecified)	1800 nM	813 nM	183 nM	2	0%	
Oc1ccc2c(c1)CCN(CCCCc1ccccc1)CC2O (stereo unspecified)					35%	2 to 3
FC(CCc1ccccc1)CN1CCc2ccccc2CC1 (stereo unspecified)	333 nM	239 nM	108 nM		0%	
OC(CN1CCC(Cc2ccc(F)cc2)CC1)c1ccc(Cl)cc1 (stereo unspecified) [ELIPRODIL]		13 nM				
Oc1ccc2c(c1)CCN(CCC(F)Cc1ccccc1)CC2 (racemic) [listing 1 of 2 here]					15%	
FCCOc1ccc2c(c1)CCN(CCC(F)Cc1ccccc1)CC2 (stereo unspecified)	524 nM	348 nM	25 nM			
Oc1ccc2c(c1)CCN(CCCCc1ccccc1)CC2	12 nM	9.9 nM	32 nM			2 to 3
Oc1ccc2c(c1)CCN(CCC(F)Cc1ccccc1)CC2 (racemic) [listing 2 of 2 here]	39 nM	16 nM	17 nM			
COc1ccc2c(c1)CCN(CC(F)CCc1ccccc1)CC2 (stereo unspecified)	740 nM	602 nM	213 nM		0%	
Oc1ccc2c(c1)CCN(CC(F)CCc1ccccc1)CC2 (stereo unspecified)	153 nM	86 nM	70 nM		0%	
Oc1ccc2c(c1)CCN(CCC(F)Cc1ccccc1)CC2 (single isomer, unassigned; (-))	63 nM	65 nM	25 nM			
COc1ccc2c(c1)CCN(CCC(F)Cc1ccccc1)CC2O (stereo unspecified)	4500 nM	630 nM	210 nM	7	0%	

Source: ChEMBL document CHEMBL4393719, “Tetrahydro-3-benzazepines with fluorinated side chains as NMDA and σ1 receptor antagonists: Synthesis, receptor affinity, selectivity and antiallodynic activity” (Eur J Med Chem, 2019)
